Experiments:
[1] = target: Somatostatin receptor type 1 (Rattus norvegicus, UniProt P28646); assay: Binding affinity to rat sst1 receptor
Procedure, shortened: (§1)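 Receptor binding run on rat sst1 and sst2 and on human sst1–sst5; affinities given as pKd, mean ± SEM of 3–6 experiments.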

[2] = target: Somatostatin receptor type 2 (Rattus norvegicus, UniProt P30680); assay: Binding affinity to rat sst2 receptor; procedure, shortened: as §1
Rattus norvegicus = species: Rattus norvegicus; assay: Selectivity for rat sst1 receptor over rat sst2 receptor
[3] = target: Somatostatin receptor type 3 (Homo sapiens, UniProt P32745); assay: Binding affinity to human sst3 receptor; procedure, shortened: as §1
Sequence of Somatostatin receptor type 3 (P32745 whole entry): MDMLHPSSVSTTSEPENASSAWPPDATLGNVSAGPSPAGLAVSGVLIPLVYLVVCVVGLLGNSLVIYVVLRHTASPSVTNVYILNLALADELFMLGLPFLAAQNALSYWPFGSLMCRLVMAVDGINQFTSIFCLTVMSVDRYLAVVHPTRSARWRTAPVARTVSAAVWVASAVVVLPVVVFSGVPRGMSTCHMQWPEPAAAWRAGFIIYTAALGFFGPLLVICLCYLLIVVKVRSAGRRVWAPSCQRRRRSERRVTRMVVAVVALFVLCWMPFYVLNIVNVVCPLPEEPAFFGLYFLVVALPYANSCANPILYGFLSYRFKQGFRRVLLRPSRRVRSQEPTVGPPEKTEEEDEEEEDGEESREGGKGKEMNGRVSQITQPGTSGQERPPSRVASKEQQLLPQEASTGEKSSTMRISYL

[4] = target: Somatostatin receptor type 4 (Homo sapiens, UniProt P31391); assay: Binding affinity to human sst4 receptor; procedure, shortened: as §1
Sequence of Somatostatin receptor type 4 (P31391 whole entry): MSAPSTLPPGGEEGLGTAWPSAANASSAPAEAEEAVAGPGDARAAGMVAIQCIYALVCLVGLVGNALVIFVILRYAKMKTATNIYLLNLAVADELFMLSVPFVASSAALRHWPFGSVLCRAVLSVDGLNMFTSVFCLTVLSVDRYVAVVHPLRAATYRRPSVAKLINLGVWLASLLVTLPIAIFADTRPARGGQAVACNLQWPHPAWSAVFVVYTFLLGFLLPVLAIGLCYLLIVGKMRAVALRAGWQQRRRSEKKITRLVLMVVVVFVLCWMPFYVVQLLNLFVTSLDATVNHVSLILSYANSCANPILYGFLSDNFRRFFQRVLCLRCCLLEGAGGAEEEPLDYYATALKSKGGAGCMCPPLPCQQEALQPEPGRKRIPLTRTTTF

[5] = target: T1, Somatostatin receptor type 1 (Homo sapiens, UniProt P30872); assay: Binding affinity to human sst1 receptor; procedure, shortened: as §1
T1 sequence (P30872 whole entry): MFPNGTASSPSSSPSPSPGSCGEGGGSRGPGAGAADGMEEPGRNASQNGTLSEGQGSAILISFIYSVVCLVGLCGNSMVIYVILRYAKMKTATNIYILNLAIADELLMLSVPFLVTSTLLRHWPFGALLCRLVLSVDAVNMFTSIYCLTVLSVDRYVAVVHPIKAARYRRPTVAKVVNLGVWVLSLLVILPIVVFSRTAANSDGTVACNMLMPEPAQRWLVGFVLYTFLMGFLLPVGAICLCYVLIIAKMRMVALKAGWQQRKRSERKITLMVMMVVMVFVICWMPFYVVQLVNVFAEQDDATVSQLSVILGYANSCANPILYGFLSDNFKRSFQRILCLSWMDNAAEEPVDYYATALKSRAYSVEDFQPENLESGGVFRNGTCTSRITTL

[6] = target: Somatostatin receptor type 2 (Homo sapiens, UniProt P30874); assay: Binding affinity to human sst2 receptor; procedure, shortened: as §1
Sequence of Somatostatin receptor type 2 (Homo sapiens, UniProt P30874) (P30874 whole entry): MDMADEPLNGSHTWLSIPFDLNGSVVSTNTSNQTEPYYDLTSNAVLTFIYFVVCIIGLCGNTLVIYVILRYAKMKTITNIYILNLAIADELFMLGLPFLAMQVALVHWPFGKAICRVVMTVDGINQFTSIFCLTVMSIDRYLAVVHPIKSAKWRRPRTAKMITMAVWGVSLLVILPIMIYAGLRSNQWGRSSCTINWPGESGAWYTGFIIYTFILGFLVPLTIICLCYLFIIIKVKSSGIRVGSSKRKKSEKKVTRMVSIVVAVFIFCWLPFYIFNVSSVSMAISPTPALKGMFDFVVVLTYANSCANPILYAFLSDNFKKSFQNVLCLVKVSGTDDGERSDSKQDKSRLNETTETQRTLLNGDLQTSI

Cytochrome P450 2D6 = Cytochrome P450 2D6 (Homo sapiens, UniProt P10635); assay: Inhibition of human CYP2D6 by microplate-based direct fluorometric assay; format: ADME
Sequence of Cytochrome P450 2D6 (P10635 whole entry): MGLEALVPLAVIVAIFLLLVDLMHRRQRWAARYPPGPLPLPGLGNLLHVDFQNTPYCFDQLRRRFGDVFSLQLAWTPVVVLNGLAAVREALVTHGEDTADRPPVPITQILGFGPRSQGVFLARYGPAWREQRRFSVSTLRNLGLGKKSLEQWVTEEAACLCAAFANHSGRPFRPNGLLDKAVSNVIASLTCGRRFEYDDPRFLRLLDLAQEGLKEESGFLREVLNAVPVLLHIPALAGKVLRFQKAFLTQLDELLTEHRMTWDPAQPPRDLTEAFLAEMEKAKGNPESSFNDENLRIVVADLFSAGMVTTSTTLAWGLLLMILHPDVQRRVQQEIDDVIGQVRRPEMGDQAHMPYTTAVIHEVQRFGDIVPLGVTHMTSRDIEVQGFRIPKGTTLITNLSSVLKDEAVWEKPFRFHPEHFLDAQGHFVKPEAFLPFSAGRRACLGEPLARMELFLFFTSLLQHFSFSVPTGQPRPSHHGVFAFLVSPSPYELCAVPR

[7] = Oral bioavailability in mouse at 30 umol/kg; format: ADME, organism-based; details: in vivo
Procedure, shortened: (§2)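 Mice dosed by the intravenous and the oral route; drug levels followed in both plasma and brain; apparent terminal half-life taken from plasma; oral bioavailability estimated.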

Cytochrome P450 2C19 = Cytochrome P450 2C19 (Homo sapiens, UniProt P33261); assay: Inhibition of human CYP2C19 by microplate-based direct fluorometric assay; format: ADME
Sequence of Cytochrome P450 2C19 (P33261 whole entry): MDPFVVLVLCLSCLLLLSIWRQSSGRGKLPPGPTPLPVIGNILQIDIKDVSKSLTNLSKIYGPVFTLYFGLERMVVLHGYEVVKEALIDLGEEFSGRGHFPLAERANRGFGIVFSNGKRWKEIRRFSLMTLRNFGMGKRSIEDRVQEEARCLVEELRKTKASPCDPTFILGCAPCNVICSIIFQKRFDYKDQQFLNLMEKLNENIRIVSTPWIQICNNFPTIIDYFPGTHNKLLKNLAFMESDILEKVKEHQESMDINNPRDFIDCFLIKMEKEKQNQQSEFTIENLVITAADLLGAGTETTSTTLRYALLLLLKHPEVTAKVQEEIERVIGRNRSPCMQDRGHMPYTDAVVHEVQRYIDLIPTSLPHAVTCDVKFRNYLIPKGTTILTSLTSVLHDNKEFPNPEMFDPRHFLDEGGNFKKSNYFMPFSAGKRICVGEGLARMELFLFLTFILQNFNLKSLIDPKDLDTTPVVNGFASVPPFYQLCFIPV

[8] = Tmax in mouse at 10 umol/kg, iv and 30 umol/kg, po; format: ADME, organism-based; details: in vivo; procedure, shortened: as §2
[9] = Ratio of drug level in brain to plasma in mouse at 10 umol/kg, iv and 30 umol/kg, po; format: ADME, organism-based
Procedure, shortened: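 Pharmacokinetic study in mice given a single intravenous dose or an oral dose. Drug concentrations were measured in plasma and brain over time after each route. The brain/plasma concentration ratio was derived for each route.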

V79 = assay: Genotoxicity in Chinese hamster V79 cells by micronucleus test; format: toxicity, cell-based, Cricetulus griseus
D(4) dopamine receptor = target: T2, D(4) dopamine receptor (Homo sapiens, UniProt P21917); assay: Binding affinity to dopamine D4 receptor
T2 sequence (P21917 whole entry): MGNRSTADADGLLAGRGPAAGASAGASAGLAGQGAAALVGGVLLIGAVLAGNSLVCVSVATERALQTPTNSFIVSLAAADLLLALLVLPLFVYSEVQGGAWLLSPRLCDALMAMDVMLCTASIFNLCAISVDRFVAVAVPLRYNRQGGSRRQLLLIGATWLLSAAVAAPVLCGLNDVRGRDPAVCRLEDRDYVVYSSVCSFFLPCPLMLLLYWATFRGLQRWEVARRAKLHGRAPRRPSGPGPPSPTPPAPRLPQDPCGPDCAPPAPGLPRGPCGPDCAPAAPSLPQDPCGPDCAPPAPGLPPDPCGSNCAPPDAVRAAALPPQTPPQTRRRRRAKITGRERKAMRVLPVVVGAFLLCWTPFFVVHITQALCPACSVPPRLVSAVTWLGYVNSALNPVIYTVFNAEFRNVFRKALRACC

[10] = Apparent terminal half life in mouse plasma at 10 umol/kg, iv and 30 umol/kg, po; format: ADME, organism-based; details: read-out: beta t1/2 (converted); procedure, shortened: as §2
D(2) dopamine receptor = D(2) dopamine receptor (Homo sapiens, UniProt P14416); assay: Binding affinity to dopamine D2 receptor
Sequence of D(2) dopamine receptor (P14416 whole entry): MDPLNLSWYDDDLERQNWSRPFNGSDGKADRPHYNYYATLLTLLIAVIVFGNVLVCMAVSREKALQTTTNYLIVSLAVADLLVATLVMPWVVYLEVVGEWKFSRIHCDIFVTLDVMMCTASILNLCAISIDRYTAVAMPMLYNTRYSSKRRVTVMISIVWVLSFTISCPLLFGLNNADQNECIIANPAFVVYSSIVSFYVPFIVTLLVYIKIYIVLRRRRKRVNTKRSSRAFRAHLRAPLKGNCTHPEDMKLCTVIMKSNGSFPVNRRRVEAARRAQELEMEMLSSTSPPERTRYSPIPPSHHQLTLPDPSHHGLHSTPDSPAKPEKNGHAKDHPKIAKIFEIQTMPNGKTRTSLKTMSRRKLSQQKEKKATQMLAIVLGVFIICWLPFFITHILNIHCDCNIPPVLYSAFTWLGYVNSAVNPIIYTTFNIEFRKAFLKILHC

[11] = Binding affinity to adrenergic alpha1 receptor
[12] = target: Somatostatin receptor type 1 (Rattus norvegicus) (UniProt P28646); assay: Antagonist activity at rat sst1 receptor assessed as inhibition of forskolin-stimulated cAMP accumulation by luciferase assay; format: functional
Sequence of Somatostatin receptor type 1 (Rattus norvegicus) (P28646 whole entry): as the sequence (P30872 whole entry) above, with S8P, S11T, P16S, S20G, G25V, G26C, A32S, A45S, T385A, T389S counted along it

Cytochrome P450 1A2 = target: T3, Cytochrome P450 1A2 (Homo sapiens, UniProt P05177); assay: Inhibition of human CYP1A2 by microplate-based direct fluorometric assay; format: ADME
T3 sequence (P05177 whole entry): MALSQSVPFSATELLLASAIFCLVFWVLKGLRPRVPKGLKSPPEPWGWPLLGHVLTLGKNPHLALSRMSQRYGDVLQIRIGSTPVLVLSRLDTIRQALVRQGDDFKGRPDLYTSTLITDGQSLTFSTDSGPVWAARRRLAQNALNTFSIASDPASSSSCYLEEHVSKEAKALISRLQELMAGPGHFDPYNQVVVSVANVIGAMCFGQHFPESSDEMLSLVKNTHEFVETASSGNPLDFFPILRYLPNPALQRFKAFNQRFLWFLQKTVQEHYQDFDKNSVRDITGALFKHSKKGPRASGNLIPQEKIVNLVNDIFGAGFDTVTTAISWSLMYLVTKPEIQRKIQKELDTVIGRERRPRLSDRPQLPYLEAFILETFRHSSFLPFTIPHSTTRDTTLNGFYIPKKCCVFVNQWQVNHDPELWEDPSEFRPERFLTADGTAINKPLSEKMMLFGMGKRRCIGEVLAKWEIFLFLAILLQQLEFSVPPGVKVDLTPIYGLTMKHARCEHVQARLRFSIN

Cytochrome P450 3A4 = Cytochrome P450 3A4 (Homo sapiens, UniProt P08684); assay: Inhibition of human CYP3A4 by microplate-based direct fluorometric assay; format: ADME
Sequence of Cytochrome P450 3A4 (P08684 whole entry): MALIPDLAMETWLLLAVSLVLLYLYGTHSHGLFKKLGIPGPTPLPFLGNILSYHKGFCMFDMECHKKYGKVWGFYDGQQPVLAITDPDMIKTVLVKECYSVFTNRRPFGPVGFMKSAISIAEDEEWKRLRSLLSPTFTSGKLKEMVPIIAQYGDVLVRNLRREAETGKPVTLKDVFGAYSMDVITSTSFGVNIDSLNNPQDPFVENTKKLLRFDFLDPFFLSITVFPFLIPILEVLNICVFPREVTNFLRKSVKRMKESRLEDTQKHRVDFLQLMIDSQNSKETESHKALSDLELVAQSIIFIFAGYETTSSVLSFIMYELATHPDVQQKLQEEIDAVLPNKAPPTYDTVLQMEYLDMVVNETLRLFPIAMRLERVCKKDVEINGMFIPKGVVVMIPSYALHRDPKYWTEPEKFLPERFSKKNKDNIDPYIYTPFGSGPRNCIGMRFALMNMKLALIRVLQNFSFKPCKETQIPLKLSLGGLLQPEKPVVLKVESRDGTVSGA

[13] = target: T1, Somatostatin receptor type 1; assay: Antagonist activity at human sst1 receptor assessed as inhibition of forskolin-stimulated cAMP accumulation by luciferase assay; format: functional
[14] = target: Somatostatin receptor type 5 (Homo sapiens, UniProt P35346); assay: Binding affinity to human sst5 receptor; procedure, shortened: as §1
Sequence of Somatostatin receptor type 5 (P35346 whole entry): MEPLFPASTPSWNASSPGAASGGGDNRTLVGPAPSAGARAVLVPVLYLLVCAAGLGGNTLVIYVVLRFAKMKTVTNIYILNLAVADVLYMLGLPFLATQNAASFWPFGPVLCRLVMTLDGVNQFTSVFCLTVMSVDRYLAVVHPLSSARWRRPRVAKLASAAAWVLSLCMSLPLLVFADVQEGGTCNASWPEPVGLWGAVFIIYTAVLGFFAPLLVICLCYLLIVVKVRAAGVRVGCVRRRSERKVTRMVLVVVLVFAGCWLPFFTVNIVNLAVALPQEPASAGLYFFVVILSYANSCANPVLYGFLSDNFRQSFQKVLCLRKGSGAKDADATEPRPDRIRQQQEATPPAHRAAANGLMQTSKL

Sequence of Somatostatin receptor type 2 (Rattus norvegicus, UniProt P30680) (P30680 whole entry): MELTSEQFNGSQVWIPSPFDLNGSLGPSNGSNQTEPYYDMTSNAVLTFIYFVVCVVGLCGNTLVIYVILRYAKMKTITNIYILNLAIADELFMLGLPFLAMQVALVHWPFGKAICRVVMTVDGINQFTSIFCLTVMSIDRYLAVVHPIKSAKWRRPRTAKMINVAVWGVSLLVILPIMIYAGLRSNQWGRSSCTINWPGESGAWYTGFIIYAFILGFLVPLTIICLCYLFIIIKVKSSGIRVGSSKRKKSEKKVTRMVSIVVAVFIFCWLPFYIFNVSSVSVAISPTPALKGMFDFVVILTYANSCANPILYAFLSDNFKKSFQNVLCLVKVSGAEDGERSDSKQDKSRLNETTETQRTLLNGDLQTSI
Sequence of Somatostatin receptor type 1 (Rattus norvegicus, UniProt P28646) (P28646 whole entry): as the sequence (P30872 whole entry) above, with S8P, S11T, P16S, S20G, G25V, G26C, A32S, A45S, T385A, T389S counted along it

Row | Structure (SMILES) | Kd [1] [nM] | Kd [2] [nM] | also measured
1 | CN(CCC(=O)N1CCN(c2ccccc2Cl)CC1)CCC1c2ccccc2-c2ccccc21 | 24 | – | –
2 | CN(CCC(=O)N1CCN(c2ccc([N+](=O)[O-])cc2)CC1)CCc1ccc2ccccc2c1 | 275 | 16600 | –
3 | CN(CCC(=O)N1CCN(c2ccc(Cl)c(Cl)c2)CC1)CCC1c2ccccc2-c2ccccc21 | 1.91 | – | –
4 | CN(CCC(=O)N1CCN(c2ccc([N+](=O)[O-])cc2)CC1)CCC1c2ccccc2CCc2ccccc21 | 18.2 | 3470 | fold change (FC) (Rattus norvegicus): > 100
5 | CN(CCC(=O)N1CCN(c2ccccc2C#N)CC1)CCC1c2ccccc2-c2ccccc21 | 4.57 | – | –
6 | CN(CCC(=O)N1CCN(c2ccc([N+](=O)[O-])cc2)CC1)CCC1c2ccccc2Oc2ccccc21 | 0.891 | 6760 | fold change (FC) (Rattus norvegicus): > 1000
7 | CCN(CCC(=O)N1CCN(c2ccc([N+](=O)[O-])cc2)CC1)CCC1c2ccccc2-c2ccccc21 | 0.955 | 1820 | –
8 | CN(CCC(=O)N1CCN(c2ccc3nccn3n2)CC1)CCC1c2ccccc2-c2ccccc21 | 1.1 | – | –
9 | CN(CCC(=O)N1CCN(c2ccc([N+](=O)[O-])cc2)CC1)CCn1c2ccccc2c2ccccc21 | 331 | 14500 | –
10 | CN(CCC(=O)N1CCN(c2ccc3nonc3c2)CC1)CCC1c2ccccc2Oc2ccccc21 | 0.324 | 8130 | Kd [3]: 1620 nM; fold change (FC) (Rattus norvegicus): > 10000; Kd [4]: 1450 nM; Kd [5]: 2.14 nM
11 | CN(CCC(=O)N1CCN(c2cccc(C(F)(F)F)c2)CC1)CCC1c2ccccc2-c2ccccc21 | 61.7 | – | –
12 | Cc1cccc(C)c1N1CCN(C(=O)CCN(C)CCC2c3ccccc3-c3ccccc32)CC1 | > 1000 | – | –
13 | CN(CCC(=O)N1CCN(c2ccc(Cl)cc2)CC1)CCC1c2ccccc2-c2ccccc21 | 1.7 | – | –
14 | CN(CCC(=O)N1CCN(c2ccc([N+](=O)[O-])cc2)CC1)CCc1cccc2ccccc12 | 77.6 | 8710 | –
15 | C=CCN(CCC(=O)N1CCN(c2ccc([N+](=O)[O-])cc2)CC1)CCC1c2ccccc2-c2ccccc21 | 7.08 | 4070 | –
16 | CN(CCC(=O)N1CCN(c2ccc(F)cc2)CC1)CCC1c2ccccc2-c2ccccc21 | 1.95 | – | –
17 | CN(CCC(=O)N1CCN(c2ccc([N+](=O)[O-])cc2)CC1)CCC(c1ccccc1)c1ccccc1 | 13.8 | 8320 | –

Row | Structure (SMILES) | Kd [1] [nM] | Kd [2] [nM] | also measured
18 | CN(CCC(=O)N1CCN(c2ccc([N+](=O)[O-])cc2)CC1)CCC1c2ccccc2C=Cc2ccccc21 | 11.5 | 5130 | –
19 | CN(CCC(=O)N1CCN(c2ccc(F)cc2F)CC1)CCC1c2ccccc2-c2ccccc21 | 3.31 | – | –
20 | CN(CCC(=O)N1CCN(c2cccc(F)c2)CC1)CCC1c2ccccc2-c2ccccc21 | 3.63 | – | –
21 | CN(CCC(=O)N1CCN(c2cccc(=O)n2C)CC1)CCC1c2ccccc2-c2ccccc21 | 2.14 | – | –
22 | CC(C)N(CCC(=O)N1CCN(c2ccc([N+](=O)[O-])cc2)CC1)CCC1c2ccccc2-c2ccccc21 | 4.68 | 912 | –
23 | CN(CCC(=O)N1CCN(c2cccc(Cl)c2)CC1)CCC1c2ccccc2-c2ccccc21 | 17.8 | – | –
24 | CN(CCC(=O)N1CCN(c2ccc(C(F)(F)F)cc2)CC1)CCC1c2ccccc2-c2ccccc21 | 31.6 | – | –
25 | O=C(CCN(CCC1c2ccccc2-c2ccccc21)CC1CC1)N1CCN(c2ccc([N+](=O)[O-])cc2)CC1 | 45.7 | 6920 | –
26 | CN(CCC(=O)N1CCN(c2ccc3c(c2)OCO3)CC1)CCC1c2ccccc2-c2ccccc21 | 4.57 | – | –
27 | CN(CCC(=O)N1CCN(c2ccc([N+](=O)[O-])cc2)CC1)CCC1c2ccccc2-c2ccccc21 | 0.708 | 6920 | fold change (FC) (Rattus norvegicus): > 1000
28 | CN(CCC(=O)N1CCN(c2ccc(=O)n(C)n2)CC1)CCC1c2ccccc2-c2ccccc21 | 6.61 | – | –
29 | CN(CCC(=O)N1CCN(c2ccc([N+](=O)[O-])cc2)CC1)CCC1c2ccccc2Cc2ccccc21 | 29.5 | 18600 | –
30 | CN(CCC(=O)N1CCN(c2ccc3nonc3c2)CC1)CCC1c2ccccc2-c2ccccc21 | 0.741 | 4170 | Kd [3]: 1200 nM; fold change (FC) (Rattus norvegicus): > 10000; Kd [4]: 1150 nM; Kd [6]: 4170 nM; Kd [5]: 2.63 nM
31 | CN(CCC(=O)N1CCN(c2ccc(F)c(F)c2)CC1)CCC1c2ccccc2Oc2ccccc21 | 0.776 | 6460 | IC50 (Cytochrome P450 2D6): < 1000 nM; bioavailability [7]: 19%; Kd [3]: 2820 nM; IC50 (Cytochrome P450 2C19): > 10000 nM; Tmax [8]: 1 h; Kp [9]: > 1; Activity (V79): Non-toxic; Kd (D(4) dopamine receptor): 490 nM; half-life [10]: 11 h; fold change (FC) (Rattus norvegicus): > 10000; Kd (D(2) dopamine receptor): 490 nM; Kd [4]: 3390 nM; pKd [11]: 6.55; pKb [12]: 7.93; IC50 (Cytochrome P450 1A2): > 10000 nM; IC50 (Cytochrome P450 3A4): > 10000 nM; pKb [13]: 8.13; Kd [6]: 6920 nM; Kd [14]: 14500 nM; Kd [5]: 1.62 nM
32 | CN(CCC(=O)N1CCN(c2ccc([N+](=O)[O-])cc2)CC1)CCC1c2ccccc2Sc2ccccc21 | 12.6 | 6030 | –
33 | CN(CCC(=O)N1CCN(c2ccncc2)CC1)CCC1c2ccccc2-c2ccccc21 | 21.4 | – | –
34 | CN(CCC(=O)N1CCN(c2ccc(F)c(F)c2)CC1)CCC1c2ccccc2-c2ccccc21.Cl | 0.575 | 19500 | IC50 (Cytochrome P450 2D6): 1300 nM; bioavailability [7]: 7%; Kd [3]: 2690 nM; IC50 (Cytochrome P450 2C19): > 10000 nM; Tmax [8]: 1 h; Kp [9]: > 1; Activity (V79): Non-toxic; Kd (D(4) dopamine receptor): 126 nM; half-life [10]: 6 h; fold change (FC) (Rattus norvegicus): > 10000; Kd (D(2) dopamine receptor): 776 nM; Kd [4]: 2400 nM; pKd [11]: 6.53; pKb [12]: 8.55; IC50 (Cytochrome P450 1A2): > 10000 nM; IC50 (Cytochrome P450 3A4): > 10000 nM; pKb [13]: 8.46; Kd [6]: 12300 nM; Kd [5]: 5.37 nM
